Source: paper PMC11604526 (Cell Reports Medicine, 2024)
Square brackets hold non-standard residues; d marks the D form. Ends that are not written are not given here. Dmt = Cc1cc(O)cc(C)c1C[C@H](N)C(=O)O; Cha = N[C@@H](CC1CCCCC1)C(=O)O

Columns and labels:
GAT-1 and Synt1A = GAT-1 and Synt1A total levels and membrane fractions in cultured neurons; assay type: cell-based, mouse; details: GSNO 50 μM for 6 h; n = 5
Outline: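 Primary cortical neurons from E16 mice were grown on poly-L-ornithine in Neurobasal with 2% B27. For membrane fractions, cells were permeabilized in extraction buffer 1 and spun at 1000 ×g for 5 min; the pellet was resuspended in buffer 2B to extract integral membrane proteins. β-Actin was checked to confirm fraction purity. Western blots used anti-GAT-1 and anti-syntaxin1A (both 1:4000) and anti-Na+-K+-ATPase (1:1000).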

[1] = test system: layer 5 peri-infarct pyramidal neurons; experiment: Whole-cell recordings in acute brain slices from treated mice; assay type: in vivo, mouse
GAT-1 [2] = experiment: GAT-1 level and membrane fraction; assay type: cell-based; details: 100 nM; compared with Tat-Synt1A251-265mut; n = 5
Outline: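 HEK293 cells lentivirally expressing GAT-1-EGFP were exposed to peptide at 100 nM. Cells were permeabilised in Extraction Buffer 1 and spun at 1000 ×g for 5 min to split cytosol from membranes. Integral membrane proteins were extracted from the pellet in Extraction Buffer 2B and taken straight to western blot. β-Actin, a cytosolic marker, served to check membrane-fraction purity.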

[3] = test system: midline-crossing BDA+ fibers, C7 spinal cord; experiment: BDA tract tracing, axonal sprouting; assay type: in vivo, mouse; details: treatment days 5-11 after stroke; BDA day 34, staining day 48; n = 6
Outline: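 Contralateral cortex injected at two sites with 10% biotinylated dextran amine on day 34 after stroke. Fourteen days later, mice were transcardially perfused with ice-cold saline, then 4% PFA. Transverse cervical spinal cord and coronal brain sections were cut at 40 μm. BDA+ axons were labelled with streptavidin-Cy3 (1:500). Analysis was blinded.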

[4] = test system: SNARE complex (Synt1A, SNAP-25, VAMP-2); experiment: SNARE complex and monomer levels in synaptosomes; assay type: in vivo, mouse; details: 0.2 pmol/d days 5-7 after stroke, day 8
Outline: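 Peri-infarct tissue was homogenised at 4°C in 320 mM sucrose, 1 mM NaHCO3, 1 mM MgCl2 and 0.5 mM CaCl2. The homogenate was spun at 500 ×g for 2 min, and the supernatant at 10,100 ×g for 10 min. The pellet was resuspended in 0.32 M sucrose, layered on 0.8 M sucrose and spun at 9100 ×g for 15 min. The 0.8 M fraction was pelleted at 12,000 ×g for 15 min and taken up in SDS lysis buffer.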

[5] = test system: extracellular GABA ([GABA]o); experiment: Extracellular GABA in peri-infarct cortex; assay type: in vivo, mouse; details: microinjection 0.2 pmol/d days 5-7 after stroke; day 8 after stroke; microdialysis; n = 6
Outline: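 A CMA7 microdialysis probe was placed in peri-infarct cortex (AP 0, ML −0.65, DV −1.5 mm from bregma). It was perfused at 1 μL/min with bicarbonate-buffered saline containing 10 mM glucose. Dialysate was collected in 20-min fractions over 2 h, and the second fraction was analysed. GABA was measured by ELISA (activator, 37°C for 15 min in the dark, stop solution, A450).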

peri-infarct cortex = experiment: In vivo LFP and spike recording in peri-infarct cortex; set-up: species or system mouse; details: infused days 5-11 after stroke; recorded day 12
Outline: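 Spike-firing time histograms were built by counting spikes in sequential 1 s bins. Movement-related change was expressed as ((firing events during movement − firing events during stillness)/firing events during stillness) × 100.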

Synt1A-SNAP-25 complex = experiment: Co-IP of Synt1A-SNAP-25 complex in peri-infarct cortex; assay type: in vivo, mouse; details: microinjection 0.2 pmol/d days 5-7 after stroke; day 8; n = 5
Outline: (§1)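 Photothrombotic stroke was induced with rose bengal. Peptide was infused into the peri-infarct cortex through a 33-gauge injector in a guide cannula implanted in the infarct core (AP 0, ML −1.5, DV −1.0 mm from bregma). Dissected tissue was lysed 30 min in ice-cold RIPA and spun at 12,000 ×g for 15 min at 4°C. Lysates were precleared 1 h at 4°C with protein G magnetic beads before co-IP.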

Synt1A-VAMP-2 complex = experiment: Co-IP of Synt1A-VAMP-2 complex in peri-infarct cortex; assay type: in vivo, mouse; details: microinjection 0.2 pmol/d days 5-7 after stroke; day 8; n = 5
Outline: as §1

[6] = test system: mice with photothrombotic stroke; experiment: Motor function; assay type: in vivo, mouse
Outline: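 Photothrombotic stroke was induced with rose bengal, holding body temperature at 37 ± 0.5°C. For grid walking, each mouse walked freely for 5 min on a wire grid 50 cm high. For the cylinder task, mice explored a clear cylinder (15 cm tall, 10 cm diameter) for 5 min, and only rears with both forelimbs clearly visible were timed. Tests ran 7 days before stroke and at set days after stroke.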

GAT-1 [7] = experiment: 3H-GABA uptake in HEK293 cells overexpressing GAT-1; assay type: cell-based; details: 100 nM; compared with Tat-Synt1A251-265mut (100 nM); n = 5
Outline: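 HEK293 cells were kept in MEM with 10% FBS and transduced with lentiviral GAT-1-EGFP. These GAT-1-overexpressing cells were incubated with peptide (100 nM), or with the mutant control peptide at the same concentration, before 3H-GABA uptake was measured.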

GAT-1-Synt1A interaction = GAT-1-Synt1A interaction (Mus musculus, UniProt P31648); experiment: Synt1A-GAT-1 uncoupling activities of ZLQ series of compounds; details: Figures S4A/S4B; n = 3
[8] = 0.2 pmol/d days 5-7 after stroke, recorded day 8
[9] = compared with Tat-Synt1A251-265mut-treated mice
[10] = compared with sham and Tat-Synt1A251-265mut-treated mice with stroke

N[C@@H](CCC(=O)N[C@@H](CSN=O)C(=O)NCC(=O)O)C(=O)O [GSNO]
membrane contents of GAT-1 and Synt1A in cultured neurons (GAT-1 and Synt1A): significantly increased membrane contents of GAT-1 and Synt1A
total levels of GAT-1 and Synt1A in cultured neurons (GAT-1 and Synt1A): had no effects on the total levels of GAT-1 and Synt1A

Tat-TKKAVKYQSKARRKK [Tat-Synt1A251-265]
mEPSCs, sham-operated mice ([1]; 0.2 pmol/d): had no effect on sham-operated mice
mIPSCs, sham-operated mice ([1]; 0.2 pmol/d): had no effect on sham-operated mice
tonic GABA currents (Itonic), sham-operated mice ([1]; 0.2 pmol/d days 5-7, recorded day 8): had no effect on sham-operated mice
effect of stroke on Itonic, GAT-1 CKO mice with stroke [1, 8]: rather than that in GAT-1 CKO mice with stroke
effect of stroke on Itonic, WT mice with stroke [1, 8]: reversed the effect of stroke on Itonic
mEPSC frequency, mice with stroke ([1]; 0.2 pmol/d, day 8 after stroke): reversed stroke-induced decrease in mEPSC frequency
mIPSC frequency, mice with stroke ([1]; 0.2 pmol/d, day 8 after stroke): reversed the stroke-induced decrease in mIPSC frequency
sEPSC amplitude, mice with stroke [1, 9]: but not amplitude
sEPSC frequency, mice with stroke [1, 9]: significantly increased sEPSC frequency
sIPSC amplitude, mice with stroke [1, 10]: but not amplitude
sIPSC frequency, mice with stroke [1, 10]: significantly increased sIPSC frequency
sEPSCs, sham-operated mice ([1]; mouse, in vivo): had no effect on sEPSCs
sIPSCs, sham-operated mice ([1]; mouse, in vivo): had no effect on sIPSCs of sham-operated mice
expression of GAT-1, HEK293 cells overexpressing GAT-1 (GAT-1 [2]): did not affect
membrane distribution of GAT-1, HEK293 cells overexpressing GAT-1 (GAT-1 [2]): did not affect
number of BDA+ fibers crossing the midline into the denervated spinal cord at the C7 level [3]: significantly increased the number of BDA^+ fibers crossing the midline
Synt1A, SNAP-25, or VAMP-2 monomer (synaptosomes) [4]: did not affect
stroke-induced decreases in SNARE complexes (synaptosomes) ([4]; n = 5-6): reversed stroke-induced decreases in SNARE complexes
stroke-induced increase in [GABA]o in the peri-infarct cortex [5]: reversed stroke-induced increase in [GABA]o
LFP power in delta (1-3 Hz) and theta (4-12 Hz) oscillations (peri-infarct cortex): significantly enhanced
effects on cortical oscillations in GAT-1 CKO mice (peri-infarct cortex): disappeared in GAT-1 CKO mice
movement-related spike firing rates, WT mice (peri-infarct cortex): reversed stroke-induced decrease in spike firing rates
stroke-induced decrease in Synt1A-SNAP-25 complex (Synt1A-SNAP-25 complex): reversed stroke-induced decreases
stroke-induced decrease in Synt1A-VAMP-2 complex (Synt1A-VAMP-2 complex): reversed stroke-induced decreases
motor functions of sham-operated mice ([6]; peptide microinjection, sham-operated mice): had no effect on motor functions of sham-operated mice
3H-GABA uptake, HEK293 cells overexpressing GAT-1 (GAT-1 [7]): did not affect

[dR][Dmt][Cha][dK][dR]-NH2 (N-terminus assumed; SMILES Cc1cc(O)cc(C)c1C[C@H](NC(=O)[C@H](N)CCCNC(=N)N)C(=O)N[C@@H](CC1CCCCC1)C(=O)N[C@H](CCCCN)C(=O)N[C@H](CCCNC(=N)N)C(N)=O) [ZLQ-3]
GAT-1-Synt1A uncoupling activity among the ZLQ series (GAT-1-Synt1A interaction): most potent GAT-1-Synt1A uncoupling activity
impairment of motor functions, intranasal 5 mg/kg ([6]; 5 mg/kg intranasally days 5-11 after stroke, test day 12): attenuated the impairment of motor functions
